Data published in ChEMBL document CHEMBL3774311, “Synthesis and in vitro antitumour activity of tiazofurin analogues with nitrogen functionalities at the C-2' position” (Eur J Med Chem, 2016).

Tests used:
K562 [1] = experiment: Antiproliferative activity against human K562 cells after 72 hrs by MTT assay; type: functional, cell-based
In short: (§1)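 Human tumour lines and MRC-5 foetal lung fibroblasts (normal-cell comparator) exposed to compounds for 72 h; viability read by standard MTT assay. IC50 taken as concentration inhibiting growth by 50% versus untreated control; means of three independent experiments, coefficients of variation under 10%.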

[2] = Antiproliferative activity against human HL60 cells after 72 hrs by MTT assay; type: functional, cell-based, HL-60; in short: as §1
Jurkat = experiment: Antiproliferative activity against human Jurkat cells after 72 hrs by MTT assay; type: functional, cell-based; in short: as §1
Raji = experiment: Antiproliferative activity against human Raji cells after 72 hrs by MTT assay; type: functional, cell-based; in short: as §1
HT-29 = experiment: Antiproliferative activity against human HT-29 cells after 72 hrs by MTT assay; type: functional, cell-based; settings: HT-29, 72 h; in short: as §1
MCF7 = experiment: Antiproliferative activity against human MCF7 cells after 72 hrs by MTT assay; type: functional, cell-based; settings: MCF7, 72 h; in short: as §1
HeLa = experiment: Antiproliferative activity against human HeLa cells after 72 hrs by MTT assay; type: functional, cell-based; in short: as §1
MRC5 = experiment: Cytotoxicity against human MRC5 cells after 72 hrs by MTT assay; type: cell-based; settings: MRC5, 72 h; in short: as §1
K562 [3] = experiment: Induction of cell cycle arrest in human K562 cells assessed as accumulation at Sub-G1 phase after 24 hrs by propidium iodide staining-based flow cytometry (reference value: 1.05%); type: functional
In short: (§2)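 Exponentially growing K562 cells treated 24 or 72 h; cells stained with propidium iodide and cell-cycle distribution (sub-G1, G0/G1, S, G2/M, %) measured by flow cytometry; untreated cells as control.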

K562 [4] = experiment: Induction of cell cycle arrest in human K562 cells assessed as accumulation at Sub-G1 phase after 72 hrs by propidium iodide staining-based flow cytometry (reference value: 3.04%); type: functional; in short: as §2
K562 [5] = experiment: Induction of cell cycle arrest in human K562 cells assessed as accumulation at G0/G1 phase after 24 hrs by propidium iodide staining-based flow cytometry (reference value: 36.28%); type: functional; in short: as §2
K562 [6] = experiment: Induction of cell cycle arrest in human K562 cells assessed as accumulation at G0/G1 phase after 72 hrs by propidium iodide staining-based flow cytometry (reference value: 45.92%); type: functional; in short: as §2
K562 [7] = experiment: Induction of cell cycle arrest in human K562 cells assessed as accumulation at S phase after 24 hrs by propidium iodide staining-based flow cytometry (reference value: 48.38%); type: functional; in short: as §2
K562 [8] = experiment: Induction of cell cycle arrest in human K562 cells assessed as accumulation at S phase after 72 hrs by propidium iodide staining-based flow cytometry (reference value: 35.73%); type: functional; in short: as §2
K562 [9] = experiment: Induction of cell cycle arrest in human K562 cells assessed as accumulation at G2/M phase after 24 hrs by propidium iodide staining-based flow cytometry (reference value: 14.29%); type: functional; in short: as §2
K562 [10] = experiment: Induction of cell cycle arrest in human K562 cells assessed as accumulation at G2/M phase after 72 hrs by propidium iodide staining-based flow cytometry (reference value: 15.31%); type: functional; in short: as §2
K562 [11] = experiment: Induction of specific apoptosis in human K562 cells after 24 hrs by annexin V-FITC/propidium iodide staining based flow cytometry; type: functional; design: concentration or dose not given beside the values
In short: (§3)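 K562 cells treated 24 or 72 h, double-stained with Annexin V-FITC/PI and analysed by flow cytometry to give percentages of live, apoptotic and necrotic cells; apoptotic and necrotic responses expressed as specific apoptosis or specific necrosis (%).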

K562 [12] = experiment: Induction of specific apoptosis in human K562 cells after 72 hrs by annexin V-FITC/propidium iodide staining based flow cytometry; type: functional; design: concentration or dose not given beside the values; in short: as §3
K562 [13] = experiment: Induction of specific necrosis in human K562 cells after 24 hrs by annexin V-FITC/propidium iodide staining based flow cytometry; type: functional; design: concentration or dose not given beside the values; in short: as §3
K562 [14] = experiment: Induction of specific necrosis in human K562 cells after 72 hrs by annexin V-FITC/propidium iodide staining based flow cytometry; type: functional; design: concentration or dose not given beside the values; in short: as §3
K562 [15] = experiment: Induction of apoptosis in human K562 cells assessed as necrotic cells after 24 hrs by annexin V-FITC/propidium iodide staining based flow cytometry (reference value: 1.50%); type: functional; in short: as §3
K562 [16] = experiment: Induction of apoptosis in human K562 cells assessed as late apoptotic cells after 24 hrs by annexin V-FITC/propidium iodide staining based flow cytometry (reference value: 4.58%); type: functional; in short: as §3
K562 [17] = experiment: Induction of apoptosis in human K562 cells assessed as living cells after 24 hrs by annexin V-FITC/propidium iodide staining based flow cytometry (reference value: 85.85%); type: functional; in short: as §3
K562 [18] = experiment: Induction of apoptosis in human K562 cells assessed as early apoptotic cells after 24 hrs by annexin V-FITC/propidium iodide staining based flow cytometry (reference value: 8.09%); type: functional; in short: as §3
K562 [19] = experiment: Induction of apoptosis in human K562 cells assessed as necrotic cells after 72 hrs by annexin V-FITC/propidium iodide staining based flow cytometry (reference value: 7.23%); type: functional; in short: as §3
K562 [20] = experiment: Induction of apoptosis in human K562 cells assessed as late apoptotic cells after 72 hrs by annexin V-FITC/propidium iodide staining based flow cytometry (reference value: 5.24%); type: functional; in short: as §3
K562 [21] = experiment: Induction of apoptosis in human K562 cells assessed as living cells after 72 hrs by annexin V-FITC/propidium iodide staining based flow cytometry (reference value: 84.31%); type: functional; in short: as §3
K562 [22] = experiment: Induction of apoptosis in human K562 cells assessed as early apoptotic cells after 72 hrs by annexin V-FITC/propidium iodide staining based flow cytometry (reference value: 3.22%); type: functional; in short: as §3
K562 [23] = experiment: Induction of apoptosis in human K562 cells assessed as Bcl2 protein level after 24 hrs by Western blotting method (reference value: 22.81%); type: functional
K562 [24] = experiment: Induction of apoptosis in human K562 cells assessed as Bax protein level after 24 hrs by Western blotting method (reference value: 16.13%); type: functional
K562 [25] = experiment: Induction of apoptosis in human K562 cells assessed as caspase 3 level after 24 hrs by Western blotting method (reference value: 42.77%); type: functional
K562 [26] = experiment: Induction of apoptosis in human K562 cells assessed as cleaved PARP level after 24 hrs by Western blotting method (reference value: 36.17%); type: functional
K562 [27] = experiment: Induction of apoptosis in human K562 cells assessed as Bcl2 protein level after 72 hrs by Western blotting method (reference value: 7.90%); type: functional
K562 [28] = experiment: Induction of apoptosis in human K562 cells assessed as Bax protein level after 72 hrs by Western blotting method (reference value: 32.81%); type: functional
K562 [29] = experiment: Induction of apoptosis in human K562 cells assessed as caspase 3 level after 72 hrs by Western blotting method (reference value: 17.05%); type: functional
K562 [30] = experiment: Induction of apoptosis in human K562 cells assessed as cleaved PARP level after 72 hrs by Western blotting method (reference value: 18.36%); type: functional
[31] = Antiproliferative activity against human HL60 cells after 24 hrs; type: functional, cell-based; settings: HL-60, 24 h

Structure (SMILES)	IC50 (Jurkat)	IC50 (HT-29)	IC50 (MCF7)	IC50 (MRC5)	Activity (K562 [3])	Activity (K562 [4])	Activity (K562 [5])	Activity (K562 [6])	Activity (K562 [7])	Activity (K562 [8])	Activity (K562 [9])	Activity (K562 [10])	Activity (K562 [11])	Activity (K562 [12])	Activity (K562 [13])	Activity (K562 [14])	Activity (K562 [15])	Activity (K562 [16])	Activity (K562 [17])	Activity (K562 [18])	other results
NC(=O)c1csc([C@@H]2O[C@H](CO)[C@@H](O)[C@H]2N)n1	> 100 µM	> 100 µM	> 100 µM	> 100 µM	1.4%	13.52%	32.21%	40.24%	46.33%	34.08%	20.06%	12.16%	17.57%	33.39%	4.97%	7.11%	6.48%	10.18%	71.33%	12.02%	IC50 (K562 [1]; k562): 0.51 µM; IC50 ([2]; hl-60): 12.2 µM; IC50 (Raji; raji): 2.59 µM; IC50 (HeLa; hela): 0.15 µM; Activity (K562 [19]): 8.02%; Activity (K562 [20]): 66.51%; Activity (K562 [21]): 2.92%; Activity (K562 [22]): 22.56%; Activity (K562 [23]): 9.06%; Activity (K562 [24]): 3.52%; Activity (K562 [25]): 22.07%; Activity (K562 [26]): 10.01%; Activity (K562 [27]): 3.21%; Activity (K562 [28]): 112.54%; Activity (K562 [29]): 38.2%; Activity (K562 [30]): 11.32%
NC(=O)c1csc([C@@H]2O[C@H](CO)[C@@H](O)[C@H]2NC(=O)c2ccccc2)n1	0.03 µM	0.02 µM	19.9 µM	0.05 µM	6.12%	11.29%	39.08%	44.1%	49.13%	34.11%	5.67%	10.5%	29%	50.41%	11.71%	6.86%	13.22%	26.45%	53.81%	6.54%	IC50 (K562 [1]; Homo sapiens, K562, 72 h): 0.02 µM; IC50 ([2]; Homo sapiens, HL-60, 72 h): 20.4 µM; IC50 (Raji; Homo sapiens, Raji, 72 h): 0.01 µM; IC50 (HeLa; Homo sapiens, HeLa, 72 h): > 100 µM; Activity (K562 [19]): 7.35%; Activity (K562 [20]): 80.99%; Activity (K562 [21]): 3.74%; Activity (K562 [22]): 7.94%; Activity (K562 [23]): 64.31%; Activity (K562 [24]): 30.99%; Activity (K562 [25]): 93.34%; Activity (K562 [26]): 57.9%; Activity (K562 [27]): 15.94%; Activity (K562 [28]): 95.1%; Activity (K562 [29]): 27.61%; Activity (K562 [30]): 63.83%; IC50 [31]: 0.12 µM
COc1cccc(C(=O)N[C@@H]2[C@H](O)[C@@H](CO)O[C@H]2c2nc(C(N)=O)cs2)c1	23.6 µM	> 100 µM	9.54 µM	> 100 µM	4.44%	10.84%	39.45%	43.13%	46.71%	34%	9.41%	12.04%	11.88%	37.07%	3.68%	10.33%	5.19%	8.67%	77.99%	8.16%	IC50 (K562 [1]; Homo sapiens, K562, 72 h): > 100 µM; IC50 ([2]; Homo sapiens, HL-60, 72 h): 2.69 µM; IC50 (Raji; Homo sapiens, Raji, 72 h): 6.29 µM; IC50 (HeLa; Homo sapiens, HeLa, 72 h): > 100 µM; Activity (K562 [19]): 10.82%; Activity (K562 [20]): 69.98%; Activity (K562 [21]): 2.76%; Activity (K562 [22]): 16.45%; Activity (K562 [23]): 47.76%; Activity (K562 [24]): 4.66%; Activity (K562 [25]): 104.69%; Activity (K562 [26]): 111.75%; Activity (K562 [27]): 26.7%; Activity (K562 [28]): 89.53%; Activity (K562 [29]): 82.68%; Activity (K562 [30]): 37.39%
